Bioassay records deposited in PubChem by several laboratories.
Sampled rows, rich in hits. Any-hit rate of the full collection: about 1.3%.
GASC-1 inh: blocks human GASC-1 demethylase activity | hit rate 0.069% among 330,000 | inhibition, % at 2.35 µM | GST-JMJD2C(1-420) H3K9me3 demethylation, DELFIA europium | AID 2099;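 active = more than half of a compound's replicate wells show inhibition beyond 50%, single wells judged on their own value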;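 also: signal counts dimethyl H3K9 product captured on neutravidin plate; 0% = median of DMSO wells and 100% = 0.3 times that DMSO median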
PGE2 EP2 inh: EP2 receptor (human) inhibition; hit rate 0.52% among 260,000; C6 glioma cells expressing human EP2, cAMP TR-FRET; cells stimulated with saturating PGE2; inhibition, % at 25 µM;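 active = percent inhibition above 40 after rounding to a whole number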;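 also: rat C6 glioma host cells with rolipram phosphodiesterase inhibitor present; the protocol text gives 20 µM as final concentration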
NR2E3 ag-1: human photoreceptor-specific nuclear receptor agonism. CHO-S Gal4-NCOR/VP16-NR2E3 two-hybrid, luciferase. inhibition of corepressor binding, % at 3.98 µM. hit rate 0.35% among 360,000. AID 602229;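 active = inhibition above the mean of all tested compounds plus 3 SD, cut at about 70% in these data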;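 also: 0% = DMSO with NR2E3 transfected cells and 100% = cells lacking NR2E3 construct; higher means lower luciferase signal from less NR2E3 corepressor binding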
NR2E3 ag-2: agonists of human nuclear receptor NR2E3; GST-NR2E3/biotin-RetCOR TR-FRET, 1536-well; hit rate 0.12% among 320,000; AID 2300; inhibition of corepressor binding, % at 4.78 µM; Q9Y5X4;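 active = percent inhibition above the cutoff of mean plus 3 SD of all tested compounds, set per screening campaign, cut at about 20% in these data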;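 also: 0% = DMSO wells and 100% = biotin wells as full block of FRET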
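Format: 1536-well format; test system: GST-NR2E3 and biotin-RetCOR proteins; read-out basis: percent inhibition of TR-FRET ratio; timing: 5 h incubation at 4 °C; detection: time-resolved FRET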
Furin inh: blocks human furin protease activity | purified furin, fluorogenic substrate cleavage | inhibition, % at 20 µM or 30 µM | hit rate 0.061% among 220,000; in the data active = inhibition above about 25%
EP2 modulator: modulates human prostaglandin E2 receptor EP2 signaling. P43116. hit rate 0.83% among 260,000. induction, % at 25 µM. EP2-expressing cells, cAMP HTRF FRET, PGE2 co-stimulation;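 active = compounds whose cAMP rise, as percent of the full-agonist control response, exceeds 60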;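 also: rat C6 glioma line stably carrying human EP2 under a CMV promoter; the protocol text gives 20 µM as final concentration; 100% = response of wells given 1 µM PGE2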
NR2E3 agonist cf: confirmation of human NR2E3 nuclear receptor agonists; shares compounds with NR2E3 ag-2; cell-free NR2E3 corepressor release, TR-FRET, 5 h; activation (reported as inhibition), % at 3.98 µM; hit rate 39% among 360; in the data active = activation above about 20%
PPARg-NCOR2 ag: counter-screen for NR2E3 agonists: human PPARgamma-NCOR2 interaction agonists. shares compounds with NR2E3 ag-2. inhibition, % at 3.98 µM. TR-FRET PPARg-NCOR2 coregulator interaction, biochemical. AID 504787. hit rate 45% among 360; in the data active = inhibition above about 20%;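 also: 0% = DMSO vehicle and 100% = wells without protein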
Target sequence (P37231 whole entry, looked up): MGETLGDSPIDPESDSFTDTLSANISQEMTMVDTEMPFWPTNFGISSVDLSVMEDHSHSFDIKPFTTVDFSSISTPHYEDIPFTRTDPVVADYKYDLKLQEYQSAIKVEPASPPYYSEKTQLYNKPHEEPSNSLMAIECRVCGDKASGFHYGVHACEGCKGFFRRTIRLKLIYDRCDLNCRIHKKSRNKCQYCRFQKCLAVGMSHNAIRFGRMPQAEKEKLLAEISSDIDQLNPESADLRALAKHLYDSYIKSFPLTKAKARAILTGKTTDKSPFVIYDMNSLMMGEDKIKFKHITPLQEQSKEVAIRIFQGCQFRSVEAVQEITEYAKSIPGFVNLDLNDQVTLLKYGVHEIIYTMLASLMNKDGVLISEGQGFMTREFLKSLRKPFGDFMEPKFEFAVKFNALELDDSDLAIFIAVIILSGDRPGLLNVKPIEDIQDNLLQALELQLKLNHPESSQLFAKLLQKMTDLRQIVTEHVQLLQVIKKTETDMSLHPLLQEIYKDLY
Target sequence (Q9Y618 whole entry, looked up): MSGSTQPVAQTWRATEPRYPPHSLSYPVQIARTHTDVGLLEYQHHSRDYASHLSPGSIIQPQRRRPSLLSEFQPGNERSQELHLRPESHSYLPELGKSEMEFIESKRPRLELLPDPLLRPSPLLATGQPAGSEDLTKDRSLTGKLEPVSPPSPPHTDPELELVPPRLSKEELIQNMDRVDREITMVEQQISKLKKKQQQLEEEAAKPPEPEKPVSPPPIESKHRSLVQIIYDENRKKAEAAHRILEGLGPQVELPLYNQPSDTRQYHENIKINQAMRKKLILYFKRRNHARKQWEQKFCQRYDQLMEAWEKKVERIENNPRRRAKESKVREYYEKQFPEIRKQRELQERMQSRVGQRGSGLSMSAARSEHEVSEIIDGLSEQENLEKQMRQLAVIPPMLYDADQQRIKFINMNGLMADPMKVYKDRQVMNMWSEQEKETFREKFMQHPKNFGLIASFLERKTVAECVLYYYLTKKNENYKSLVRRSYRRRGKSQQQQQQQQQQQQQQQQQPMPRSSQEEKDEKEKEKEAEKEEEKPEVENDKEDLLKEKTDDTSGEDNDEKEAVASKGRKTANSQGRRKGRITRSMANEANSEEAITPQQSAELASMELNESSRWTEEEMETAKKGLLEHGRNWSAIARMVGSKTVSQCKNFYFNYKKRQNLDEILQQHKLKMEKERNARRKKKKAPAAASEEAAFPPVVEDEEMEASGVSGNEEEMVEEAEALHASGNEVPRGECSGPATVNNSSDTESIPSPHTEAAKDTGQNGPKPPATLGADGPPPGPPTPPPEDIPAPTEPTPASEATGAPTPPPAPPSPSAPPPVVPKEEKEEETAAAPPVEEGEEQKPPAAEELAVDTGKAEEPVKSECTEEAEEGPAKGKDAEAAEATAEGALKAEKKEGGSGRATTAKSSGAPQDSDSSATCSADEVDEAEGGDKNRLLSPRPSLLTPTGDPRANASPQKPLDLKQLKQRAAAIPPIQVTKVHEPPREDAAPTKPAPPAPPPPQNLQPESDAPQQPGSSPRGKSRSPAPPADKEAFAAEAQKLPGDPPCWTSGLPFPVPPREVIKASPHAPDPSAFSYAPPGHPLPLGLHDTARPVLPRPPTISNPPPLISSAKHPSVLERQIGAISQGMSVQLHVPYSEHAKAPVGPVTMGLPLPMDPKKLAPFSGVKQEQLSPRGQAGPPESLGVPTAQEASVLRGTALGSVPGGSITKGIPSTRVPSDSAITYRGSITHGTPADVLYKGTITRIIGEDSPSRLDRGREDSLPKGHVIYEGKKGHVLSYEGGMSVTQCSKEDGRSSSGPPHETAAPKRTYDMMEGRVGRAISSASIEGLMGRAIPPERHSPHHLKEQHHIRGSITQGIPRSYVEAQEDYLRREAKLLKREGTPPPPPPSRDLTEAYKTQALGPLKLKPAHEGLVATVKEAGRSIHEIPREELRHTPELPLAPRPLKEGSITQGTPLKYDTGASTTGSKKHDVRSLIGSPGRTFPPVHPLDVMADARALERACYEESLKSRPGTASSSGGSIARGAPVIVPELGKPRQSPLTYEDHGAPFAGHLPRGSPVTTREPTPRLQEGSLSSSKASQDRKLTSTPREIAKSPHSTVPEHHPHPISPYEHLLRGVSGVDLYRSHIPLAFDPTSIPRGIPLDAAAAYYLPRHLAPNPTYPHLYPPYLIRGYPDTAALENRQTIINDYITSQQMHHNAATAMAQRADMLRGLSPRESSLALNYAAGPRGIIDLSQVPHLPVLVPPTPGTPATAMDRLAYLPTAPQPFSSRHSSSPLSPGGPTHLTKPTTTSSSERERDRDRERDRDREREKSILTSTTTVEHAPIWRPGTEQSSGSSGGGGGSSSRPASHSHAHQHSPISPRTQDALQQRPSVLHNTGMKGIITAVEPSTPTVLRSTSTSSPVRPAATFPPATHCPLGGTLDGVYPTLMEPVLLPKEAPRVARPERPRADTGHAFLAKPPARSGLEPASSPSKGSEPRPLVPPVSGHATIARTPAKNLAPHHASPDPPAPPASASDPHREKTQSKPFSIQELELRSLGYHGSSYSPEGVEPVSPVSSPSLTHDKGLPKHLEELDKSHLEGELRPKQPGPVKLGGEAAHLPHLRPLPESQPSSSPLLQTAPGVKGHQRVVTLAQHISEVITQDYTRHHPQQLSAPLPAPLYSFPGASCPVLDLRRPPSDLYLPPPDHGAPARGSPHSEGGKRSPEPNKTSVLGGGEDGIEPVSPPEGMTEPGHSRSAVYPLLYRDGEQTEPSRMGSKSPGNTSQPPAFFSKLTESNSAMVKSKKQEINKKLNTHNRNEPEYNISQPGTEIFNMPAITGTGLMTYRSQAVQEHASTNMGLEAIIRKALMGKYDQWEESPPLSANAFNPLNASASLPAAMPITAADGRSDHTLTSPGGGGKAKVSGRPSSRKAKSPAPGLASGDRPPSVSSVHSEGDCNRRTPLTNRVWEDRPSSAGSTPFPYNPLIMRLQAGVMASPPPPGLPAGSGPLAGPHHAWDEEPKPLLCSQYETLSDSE
* marks the source's active call; other numbers are inactive results; nt = no result shown.

SMILES | GASC-1 inh | PGE2 EP2 inh | NR2E3 ag-1 | NR2E3 ag-2 | Furin inh | EP2 modulator | NR2E3 agonist cf | PPARg-NCOR2 ag
S=c1nc(COc2ccccc2)[nH]c2ccccc12 | 26.9 | 18.7 | -84.5 | 30.9* | nt | 65.7* | 4.6 | 12.5
S=C(c1ccc(-c2cccc(Cl)c2)o1)N1CCCCC1 | -1.7 | 3.1 | -148.6 | 30.2* | -6.9 | 2.3 | 17.4 | 10.7
CC1(C)CN=C(N(C(=O)Nc2ccccc2)c2ccccc2F)S1 | -6.9 | 4.7 | 3.3 | -1.5 | -23.7 | 43.3 | nt | nt
Cc1ccc(C(=O)C2=C(O)C(=O)N(Cc3cccnc3)C2c2ccc(Br)cc2)o1 (stereo unspecified) | -4.7 | nt | 16.2 | 20.9* | nt | nt | 21.6* | 18.4
COc1ccc(C2C(C(=O)c3ccco3)=C(O)C(=O)N2Cc2cccnc2)cc1OC (stereo unspecified) | 84.5 | -9.0 | -18.3 | 4.1 | -3.7 | 12.9 | nt | nt
CN(C)S(=O)(=O)c1ccc2nc(NC(=O)c3cccnc3)sc2c1 | 16.2 | 12.0 | -65.3 | -1.6 | -4.4 | 6.2 | nt | nt
Cc1ccc(CNC(=O)c2cc3c(s2)CN(Cc2ccccc2)C3)cc1 | 15.0 | 3.2 | 0.9 | 20.5* | -13.6 | -4.0 | -5.9 | -2.5
Cc1ccc(C)c(/C(O)=C2/C(=O)C(=O)N(CCCn3ccnc3)C2c2ccncc2)c1 (stereo unspecified) | nt | 14.5 | nt | nt | nt | 44.8 | nt | nt
Cc1ccc(CN(CCCN2CCOCC2)Cc2ccc(O)cc2)o1 | nt | 6.2 | nt | nt | nt | 29.7 | nt | nt
COc1cc2oc(=O)cc(C)c2c(OC)c1OC | 5.1 | 4.8 | 17.6 | 3.0 | -7.3 | -0.6 | nt | nt
CCCOc1cccc(C2C(C(=O)c3cc4ccccc4o3)=C(O)C(=O)N2c2cc(C)on2)c1 (stereo unspecified) | 3.2 | nt | -9.3 | 24.3* | nt | nt | 33.6* | 36.3*
S=c1[nH]c2ccccc2n2cccc12 | -6.7 | 8.3 | -13.0 | 29.3* | -3.1 | 54.4 | 7.8 | 7.5
CCCCc1nnc(NC(=O)CSc2nc(O)c(Cc3ccccc3)c(=O)[nH]2)s1 | 28.7 | 6.1 | 27.3 | 25.9* | -22.2 | 25.8 | -5.6 | -4.9
CC(C)N1CNc2c(c(=O)n(C)c(=O)n2C)C1 | nt | 18.2 | nt | nt | nt | -7.7 | nt | nt
C=CCc1c(C)nc(SC)nc1Nc1ccc(C)cc1 | 6.6 | 7.4 | 12.1 | 25.0* | -22.1 | 42.9 | -4.3 | -5.5
Cn1cc(Cl)c(-c2n[nH]c(=S)n2-c2ccccc2)n1 | 3.4 | 13.2 | -14.3 | 26.9* | -24.8 | 42.2 | 14.9 | 13.3
COc1ccc(NC(=O)Cc2ccc(Cl)c(Cl)c2)cn1 | -8.2 | 6.5 | 2.5 | -2.4 | -18.8 | -12.0 | nt | nt
CCn1c(=NC(=O)CS(=O)(=O)c2ccc(C)cc2)sc2cccc(OC)c21 | 7.4 | nt | 27.9 | -0.2 | nt | nt | nt | nt
CCOC(=O)C1CCN(C(=O)CN(c2ccccc2Br)S(C)(=O)=O)CC1 | nt | 9.7 | nt | nt | nt | -19.2 | nt | nt
Cc1cc(C)c(Cn2c(=O)n(CCCC(=O)NCc3ccco3)c(=O)c3sccc32)c(C)c1 | 14.7 | 9.1 | 7.8 | 26.9* | -21.7 | 16.5 | 3.6 | -4.6
CC(C)c1nc2sc3c(=O)[nH]c(=S)[nH]c3c2c2c1CCCC2 | -2.6 | 11.7 | -19.1 | 23.7* | -18.5 | 19.3 | 44.7* | 43.6*
Cc1ccccc1NC(=O)CSCC(=O)Nc1ccccc1C | 3.6 | 7.0 | -4.0 | 1.5 | -9.9 | -1.3 | nt | nt
COc1cccc2cc(C(=O)C3=C(O)C(=O)N(Cc4ccco4)C3c3cccnc3)oc12 (stereo unspecified) | -2.0 | 24.2 | -22.6 | 28.1* | -22.3 | 50.4 | 19.7* | 23.8*
N#CC1=C2SCN(Cc3ccccc3)CN2C(=O)CC1c1cccs1 (stereo unspecified) | 23.5 | 21.8 | -47.3 | 22.4* | -13.3 | 21.4 | 0.4 | -1.9
CCC(CC)c1nnc(NC(=O)Cc2ccc(OC)c(OC)c2)s1 | nt | 9.8 | nt | nt | nt | 10.9 | nt | nt
Cn1c2ccccc2c(=O)c2c(=O)n(Cc3ccco3)c(-c3ccc(F)cc3)nc21 | -4.2 | 6.4 | -11.9 | 34.5* | -16.2 | 8.0 | 8.1 | 8.4
O=C(NC1CCCc2c1cnn2-c1ccccc1F)c1ccccn1 (stereo unspecified) | -30.8 | nt | 14.1 | 1.2 | nt | nt | nt | nt
